Source: ChEMBL document CHEMBL1127418, “Novel antiproliferative agents derived from lavendustin A” (J Med Chem, 1994)
Each block holds one compound with its values, some of them ahead of it.

Key:
HaCaT = assay: Inhibitory activity of HaCaT keratinocyte cell line; format: functional, cell-based; conditions: Homo sapiens
In short: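 HaCaT keratinocytes kept in DMEM with 5% FCS, trypsinized and seeded at 4000 cells/0.2 mL/well. After 24 h, medium was replaced with fresh medium holding graded compound concentrations. Proliferation was read after 3–4 days by sulforhodamine B colorimetry. IC50 values are the average of at least two independent measurements.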

[1] = target: Epidermal growth factor receptor (Homo sapiens, UniProt P00533); assay: Inhibition of EGF-R Tyrosine kinase (TK)
LoVo = assay: Inhibition of LOVO cell proliferation; format: functional, cell-based; conditions: Homo sapiens
MDA-MB-231 = assay: cells; conditions: Homo sapiens
HeLa = assay: Inhibition of HeLa cell proliferation; conditions: Homo sapiens
MCF7 = assay: Inhibition of MCF-7 cell proliferation; conditions: Homo sapiens
SK-BR-3 = assay: Inhibition of SK-BR-3 cell proliferation; format: functional, cell-based; conditions: Homo sapiens
In short: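 Tumour cells grown at 37 °C without antibiotics. Harvested at exponential growth (suspension lines) or 60–90% confluence (adherent lines, trypsinized), then seeded at 1000–5000 cells/well. Cultured 3–4 days with graded compound concentrations. Proliferation read by sulforhodamine B for adherent cells or MTT for suspension cells. IC50 derived from the concentration series.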

KB = assay: Inhibition of KB cell proliferation; conditions: Homo sapiens
A-431 = assay: Inhibition of A431 cell proliferation; conditions: Homo sapiens
K562 = assay: Inhibition of K562 cell proliferation; conditions: Homo sapiens
U-937 = assay: Inhibition of U937 cell proliferation; format: functional, cell-based; conditions: Homo sapiens
P388 = assay: Inhibition of P388 cell proliferation; conditions: Mus musculus
MDA-MB-468 = assay: Inhibition of MDA-MB-468 cell proliferation; format: functional, cell-based; conditions: Homo sapiens
L1210 [2] = assay: (§1) Inhibition of L1210 cell proliferation; format: functional, cell-based; conditions: Mus musculus
SCL-1 = assay: Inhibition of SCL-1 cell proliferation; conditions: Homo sapiens
L1210 [3] = assay: as §1; conditions: Mus musculus
B16 = assay: Inhibition of B16F1 cell proliferation; conditions: Mus musculus

Epidermal growth factor receptor, sequence (P00533 whole entry): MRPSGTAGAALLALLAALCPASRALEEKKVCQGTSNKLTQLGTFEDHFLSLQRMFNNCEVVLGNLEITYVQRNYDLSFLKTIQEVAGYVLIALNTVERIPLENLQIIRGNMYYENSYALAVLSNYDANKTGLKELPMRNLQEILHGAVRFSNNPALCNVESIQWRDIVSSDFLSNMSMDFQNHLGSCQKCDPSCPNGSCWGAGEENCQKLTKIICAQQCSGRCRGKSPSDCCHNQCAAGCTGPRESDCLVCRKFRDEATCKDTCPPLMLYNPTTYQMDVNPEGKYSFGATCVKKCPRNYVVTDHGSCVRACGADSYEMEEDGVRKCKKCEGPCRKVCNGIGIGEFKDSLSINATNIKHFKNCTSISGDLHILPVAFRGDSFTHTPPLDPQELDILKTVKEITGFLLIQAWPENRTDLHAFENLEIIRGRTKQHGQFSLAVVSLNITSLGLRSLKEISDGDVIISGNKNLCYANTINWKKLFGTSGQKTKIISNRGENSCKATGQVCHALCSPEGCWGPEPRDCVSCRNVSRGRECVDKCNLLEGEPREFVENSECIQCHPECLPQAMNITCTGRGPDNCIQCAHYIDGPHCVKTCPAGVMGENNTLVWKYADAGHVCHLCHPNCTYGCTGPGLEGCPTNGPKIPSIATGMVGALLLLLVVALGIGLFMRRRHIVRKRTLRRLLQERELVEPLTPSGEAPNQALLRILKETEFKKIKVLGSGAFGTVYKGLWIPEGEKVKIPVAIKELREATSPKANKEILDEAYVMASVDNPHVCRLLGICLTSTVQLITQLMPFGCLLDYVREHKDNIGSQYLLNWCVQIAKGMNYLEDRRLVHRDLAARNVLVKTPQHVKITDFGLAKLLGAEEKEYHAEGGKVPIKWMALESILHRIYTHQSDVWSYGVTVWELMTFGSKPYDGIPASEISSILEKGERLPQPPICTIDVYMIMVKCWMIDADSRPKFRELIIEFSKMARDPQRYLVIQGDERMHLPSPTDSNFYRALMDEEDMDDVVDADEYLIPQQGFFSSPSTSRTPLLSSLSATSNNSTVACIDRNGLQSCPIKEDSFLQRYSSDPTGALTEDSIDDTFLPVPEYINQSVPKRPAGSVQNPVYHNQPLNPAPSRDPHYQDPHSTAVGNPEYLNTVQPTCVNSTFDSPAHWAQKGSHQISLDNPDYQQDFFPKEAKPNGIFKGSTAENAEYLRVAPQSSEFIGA

IC50 [1]: 4100 nM
Compound: O=C(O)c1cc(N(Cc2ccccc2O)Cc2cc(O)ccc2O)ccc1O [LAVENDUSTIN A]
IC50 (HaCaT): > 100000 nM

Compound: COC(=O)c1cc(CCc2cc(O)ccc2O)ccc1O
IC50 (HaCaT): 18000 nM

IC50 [1]: > 100000 nM
Compound: COc1ccc(OC)c(CNc2ccc(O)c(C(=O)O)c2)c1
IC50 (HaCaT): 92000 nM

IC50 [1]: 24400 nM
Compound: COC(=O)c1cc(NCc2cc(O)ccc2O)ccc1O
IC50 (HaCaT): 29000 nM

Compound: COC(=O)c1cc(/C=C/c2cc(OC)ccc2OC)ccc1O
IC50 (HaCaT): 5600 nM

Compound: COC(=O)c1cc(COc2cc(OC)ccc2OC)ccc1O
IC50 (HaCaT): 14000 nM

Compound: COC(=O)c1cc(NCc2cc(OC)ccc2OC)ccc1O
IC50 (HaCaT): 1500 nM

Compound: COC(=O)c1cc(CNc2cc(OC)ccc2OC)ccc1O
IC50 (HaCaT): 72000 nM

Compound: COc1ccc(OC)c(CCc2ccc(O)c(C(=O)O)c2)c1
IC50 (HaCaT): 4800 nM

Compound: COc1cc2c(c(OC)c1OC)-c1ccc(OC)c(=O)cc1[C@@H](NC(C)=O)CC2 [COLCHICINE]
IC50 (LoVo): 6 nM | IC50 (MDA-MB-231): 20.5 nM | IC50 (HeLa): 18 nM | IC50 (MCF7): 15.3 nM | IC50 (SK-BR-3): 5 nM | IC50 (KB): 5.6 nM | IC50 (A-431): 14 nM | IC50 (K562): 14.1 nM | IC50 (U-937): 5.2 nM | IC50 (P388): 9.5 nM | IC50 (MDA-MB-468): 6.9 nM | IC50 (L1210 [2]): 14.7 nM

Compound: COC(=O)c1cc(/C=C\c2cc(OC)ccc2OC)ccc1O
IC50 (HaCaT): 3900 nM

Compound: O=C(O)c1cc(NCc2cc(O)ccc2O)ccc1O [LAVENDUSTIN C]
IC50 (HaCaT): ≥ 100000 nM

IC50 [1]: 3300 nM
Compound: O=C(O)c1cc(CCc2cc(O)ccc2O)ccc1O
IC50 (HaCaT): > 100000 nM

IC50 (LoVo): 185 nM | IC50 (MDA-MB-231): 428 nM | IC50 (HeLa): 470 nM | IC50 (MCF7): 19 nM | IC50 (L1210 [3]): 415 nM | IC50 (SK-BR-3): 31 nM | IC50 (KB): 192 nM | IC50 (A-431): 213 nM | IC50 (K562): 218 nM | IC50 (U-937): 320 nM | IC50 [1]: > 100000 nM | IC50 (P388): 338 nM | IC50 (MDA-MB-468): 46.5 nM | IC50 (B16): 269 nM
Compound: COC(=O)c1cc(CCc2cc(OC)ccc2OC)ccc1O
IC50 (SCL-1): 383 nM | IC50 (HaCaT): 40 nM
